Active and inactive are the calls of the source. The rule behind the calls is not given here.
How the values were obtained:
[1] = system: Quadruplex DNA; assay: Binding affinity to synthetic BCL2 G4 quadruplex DNA assessed as change in melting temperature at 10 molar equiv to DNA measured after 10 mins by circular dichroism melting analysis; type: nucleic-acid assay
Outline: (§1)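 CD melting of folded DNA (G4 10 µM, duplex 15 µM) in 20 mM KCl, 5 mM KH2PO4 (pH 7.0), without and with 10 molar equivalents of ligand. Tm was taken from curve fitting, and ΔTm = Tm(DNA+ligand) − Tm(DNA). Runs were done in triplicate and averaged.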

[2] = system: Quadruplex DNA; assay: Binding affinity to human telomeric 23 G4 quadruplex DNA assessed as change in melting temperature at 10 molar equiv to DNA measured after 10 mins by circular dichroism melting analysis; type: nucleic-acid assay; outline: as §1
[3] = Binding affinity to synthetic 20-mer hairpin duplex DNA assessed as change in melting temperature at 10 molar equiv to DNA measured after 10 mins by circular dichroism melting analysis; outline: as §1
[4] = system: Quadruplex DNA; assay: Binding affinity to synthetic c-MYC G4 quadruplex DNA assessed as change in melting temperature at 10 molar equiv to DNA measured after 10 mins by circular dichroism melting analysis; type: nucleic-acid assay; outline: as §1
[5] = system: Quadruplex DNA; assay: Binding affinity to synthetic c-KIT1 G4 quadruplex DNA assessed as change in melting temperature at 10 molar equiv to DNA measured after 10 mins by circular dichroism melting analysis; type: nucleic-acid assay; outline: as §1
[6] = Binding affinity to synthetic 20-mer hairpin duplex DNA assessed as change in chiral structure at 10 molar equiv to DNA measured after 10 mins by circular dichroism spectroscopic analysis
Outline: (§2)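 CD spectra of annealed DNA in 20 mM KCl, 5 mM KH2PO4 (pH 7.0). G4 DNAs were at 10 µM and duplex at 15 µM. Ligand (10 mM DMSO stock) was added at 10 molar equivalents. Spectra were recorded 10 min after addition at 20 °C over 230–360 nm, averaged over three scans and baseline corrected.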

[7] = system: Quadruplex DNA; assay: Binding affinity to human telomeric 23 G4 quadruplex DNA assessed as change in chiral structure at 10 molar equiv to DNA measured after 10 mins by circular dichroism spectroscopic analysis; type: nucleic-acid assay; outline: as §2
[8] = system: Quadruplex DNA; assay: Binding affinity to synthetic c-KIT1 G4 quadruplex DNA assessed as change in chiral structure at 10 molar equiv to DNA measured after 10 mins by circular dichroism spectroscopic analysis; type: nucleic-acid assay; outline: as §2
[9] = system: Quadruplex DNA; assay: Binding affinity to synthetic BCL2 G4 quadruplex DNA assessed as change in chiral structure at 10 molar equiv to DNA measured after 10 mins by circular dichroism spectroscopic analysis; type: nucleic-acid assay; outline: as §2
[10] = system: Quadruplex DNA; assay: Binding affinity to synthetic c-MYC G4 quadruplex DNA assessed as change in chiral structure at 10 molar equiv to DNA measured after 10 mins by circular dichroism spectroscopic analysis; type: nucleic-acid assay; outline: as §2

ΔTm [1] | ΔTm [2] | ΔTm [3] | ΔTm [4] | ΔTm [5] | Activity [6] | Activity [7] | Activity [8] | Activity [9] | Activity [10] | deltaTm [1] | deltaTm [2] | deltaTm [3] | deltaTm [4] | deltaTm [5] | SMILES
1.7 °C | -0.1 °C | 0.5 °C | 1.1 °C | 1.4 °C | – | – | – | – | – | – | – | – | – | – | CN(C)c1ccc(-c2nc3c4ncn(CCCN)c4ncn3c2NC(C)(C)C)cc1
13.4 °C | 4.8 °C | 7.5 °C | 19.5 °C | 7.3 °C | – | – | – | – | – | – | – | – | – | – | CN(C)c1ccc(-c2nc3c4ncn(CCN5CCCC5)c4ncn3c2NC(C)(C)C)cc1
7.1 °C | 4.9 °C | 2.2 °C | 8.4 °C | 4.5 °C | – | – | – | – | – | – | – | – | – | – | CC(C)(C)Nc1c(-c2ccccc2OCCN2CCCC2)nc2c3ncn(CCN4CCCC4)c3ncn12
5 °C | 1.1 °C | 0.3 °C | 5.8 °C | 2.1 °C | – | – | – | – | – | – | – | – | – | – | CC(C)(C)Nc1c(-c2ccccc2F)nc2c3ncn(CCN4CCCC4)c3ncn12
4.5 °C | 2.3 °C | 1.9 °C | 6.4 °C | 2.3 °C | – | – | – | – | – | – | – | – | – | – | CC(C)(C)Nc1c(-c2ccc(Cl)cc2)nc2c3ncn(CCN4CCCC4)c3ncn12
2.8 °C | 0.6 °C | 0.2 °C | 2.5 °C | 2.1 °C | – | – | – | – | – | – | – | – | – | – | CN(C)c1ccc(-c2nc3c4ncn(CCCNC(=N)N)c4ncn3c2NC(C)(C)C)cc1
9.2 °C | 2.4 °C | 1.9 °C | 7.2 °C | 5.2 °C | inactive | inactive | inactive | inactive | inactive | – | – | – | – | – | CN(C)c1ccc(-c2nc3c4ncn(CCN5CCOCC5)c4ncn3c2NC(C)(C)C)cc1
– | – | – | – | – | inactive | inactive | inactive | inactive | inactive | inactive | inactive | inactive | inactive | inactive | CC(C)(C)Nc1c(-c2ccc(Cl)cc2)nc2[nH]c(=O)c3ncn(CCN4CCOCC4)c3n12
– | – | – | – | – | inactive | inactive | inactive | inactive | inactive | inactive | inactive | inactive | inactive | inactive | CN(C)c1ccc(-c2nc3ccn(CCN4CCOCC4)c(=O)n3c2NC(C)(C)C)cc1
10.1 °C | 3.8 °C | 9.7 °C | 9.5 °C | 5.1 °C | – | – | – | – | – | – | – | – | – | – | CN(C)CCCn1cnc2c1ncn1c(NC(C)(C)C)c(-c3ccc(N4CCOCC4)cc3)nc21

From ChEMBL document CHEMBL4402513, “Bio-Inspired Dual-Selective BCL-2/c-MYC G-Quadruplex Binders: Design, Synthesis, and Anticancer Activity of Drug-like Imidazo[2,1-i]purine Derivatives” (J Med Chem, 2020)
